CSC inhib: blocks cancer stem cells; AID 2717; actives 1.1% (n = 300,000); cancer stem cell-like cells viability, luminescence; inhibition, % at 7.5 µM; in the data active means inhibition above about 75%; tested in HMLE shEcad cells
Mdm2 MdmX PPI: inhibitors of human Mdm2/MdmX interaction; O15151+Q00987; actives 3% (n = 330,000); SaOS-2 split-luciferase Mdm2/MdmX complementation, luminescence; inhibition, % at 8 µM; AID 485346;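 active means inhibition of at least 50% at 8 µM in the primary screen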
Target sequence (O15151 whole entry, looked up): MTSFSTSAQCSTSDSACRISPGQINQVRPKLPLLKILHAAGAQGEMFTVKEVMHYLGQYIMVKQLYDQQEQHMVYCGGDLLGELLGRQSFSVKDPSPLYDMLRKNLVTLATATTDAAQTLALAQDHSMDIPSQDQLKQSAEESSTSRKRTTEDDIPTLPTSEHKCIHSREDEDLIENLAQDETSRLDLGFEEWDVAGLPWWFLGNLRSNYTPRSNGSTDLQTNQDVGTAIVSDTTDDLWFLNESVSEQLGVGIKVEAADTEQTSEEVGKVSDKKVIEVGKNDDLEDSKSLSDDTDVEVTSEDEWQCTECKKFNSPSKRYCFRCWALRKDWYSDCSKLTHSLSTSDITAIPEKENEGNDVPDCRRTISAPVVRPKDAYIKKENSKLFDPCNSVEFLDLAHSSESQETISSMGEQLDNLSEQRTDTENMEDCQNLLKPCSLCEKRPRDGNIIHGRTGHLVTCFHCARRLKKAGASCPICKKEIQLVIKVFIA
Target sequence (Q00987 whole entry, looked up): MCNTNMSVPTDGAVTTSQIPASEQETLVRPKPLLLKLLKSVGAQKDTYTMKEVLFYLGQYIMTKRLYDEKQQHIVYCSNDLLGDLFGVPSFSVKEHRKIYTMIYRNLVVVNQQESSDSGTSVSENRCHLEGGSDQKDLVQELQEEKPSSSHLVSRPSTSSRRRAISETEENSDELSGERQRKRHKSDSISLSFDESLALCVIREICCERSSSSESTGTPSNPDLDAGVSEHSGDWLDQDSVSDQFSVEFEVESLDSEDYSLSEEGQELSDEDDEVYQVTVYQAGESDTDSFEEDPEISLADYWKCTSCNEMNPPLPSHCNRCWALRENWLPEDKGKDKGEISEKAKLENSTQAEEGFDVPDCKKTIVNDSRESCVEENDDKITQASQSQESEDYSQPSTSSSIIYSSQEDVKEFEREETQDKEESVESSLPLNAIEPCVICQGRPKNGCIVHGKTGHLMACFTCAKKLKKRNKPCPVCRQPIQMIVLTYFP
SKKanGAS inh: SKKanGAS growth inhibition | S. pyogenes SKKanGAS, kanamycin growth, BacTiter-Glo, 6 h | inhibition, % at 7.5 µM | actives 1.3% (n = 300,000);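 active means mean replicate score, as percent of positive control median, at least 50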;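 further: strain carries kanamycin resistance gene driven by streptokinase promoter and grows in 40 µg/ml kanamycin; loss of luminescence reflects streptokinase promoter inhibition or plain growth inhibition; 0% = median of DMSO wells and 100% = positive control at its reference dose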
T cruzi inh: T. cruzi replication inhibition | inhibition, % (test concentration not listed) | actives 1.4% (n = 300,000) | T. cruzi beta-gal in NIH3T3, luminescence, 90 h;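 active means mean inhibition across valid replicates above about 55%, limit read from the data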;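 further: signal also drops with host cell toxicity which is not excluded here; 0% = plate median of DMSO wells and 100% = zero luminescence signal; higher percent means less beta-gal luminescence so fewer parasites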
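Assay system: NIH/3T3 host cells with β-galactosidase reporter T. cruzi; input: 5,000 host fibroblasts per well; compound: single 50 nL compound addition per well in DMSO; timing: ≥90 h infection period, 3 h prior cell attachment; measured by: GalScreen β-gal luminescence, detergent lysis, 60 min; evaluation: percent inhibition of parasite-derived β-gal signal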
Beta cell apopt: blocks beta cell apoptosis. INS-1E cytokine-induced death, ATP luminescence, 48 h; percent of positive-control rescue, neutral wells zero. protection from apoptosis, % (test concentration not listed). actives 0.8% (n = 300,000). AID 435005;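 active means Every replicate reaches about 75%, or at least half do and their mean reaches it too, limit read from the data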;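 further: 0% = cytokine-treated negative control wells and 100% = positive control rescue; higher means more ATP so stronger rescue from cytokine killing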
Calb FLC: C. albicans growth modulation with fluconazole | actives 0.57% (n = 300,000) | AID 1979 | C. albicans CaCi-2 (fluconazole-resistant clinical isolate) + fluconazole, Alamar Blue growth, 48 h | growth inhibition, % (concentration not given with the values);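 active means growth inhibition above about 58% in most replicates, limit read from the data, passing the limit was not always enough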;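 further: all wells also contain fluconazole at 8 µg/ml as a sub-toxic cotreatment; 0% = median of DMSO wells and 100% = median of geldanamycin control wells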
Mdm2 MdmX conf: confirmation of human Mdm2/MdmX interaction inhibitors; shares compounds with Mdm2 MdmX PPI; Mdm2-MdmX binding, luminescent assay; inhibition, % at 8 µM; actives 55% (n = 10,000); in the data active means inhibition above about 40%
FLuc counter: counter-screen for Mdm2/MdmX inhibitors: full-length luciferase. actives 77% (n = 6,200). AID 504607. shares compounds with Mdm2 MdmX PPI. SaOS-2 full-length luciferase counterscreen, luminescence. inhibition, % at 8 µM;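 active means mean inhibition at 8 µM reaching about 37%, which flags the compound as non-specific, limit read from the data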;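 further: p53-null SaOS-2 cells with luciferase driven by a doxycycline-inducible promoter; compound on cells about two nights before reading with doxycycline added after day one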
Numbers without * were called inactive; . = not tested or not shown. In the library only some 5.7% were active in any assay of this set; here they are far more common.

SMILES	CSC inhib	Mdm2 MdmX PPI	SKKanGAS inh	T cruzi inh	Beta cell apopt	Calb FLC	Mdm2 MdmX conf	FLuc counter
COc1ccc(-c2nc3ccccc3c(=O)o2)cc1	-1	7	5	-2	-1	2	.	.
O=C(CCCN1CCC2(CC1)C(=O)NCN2c1ccccc1)c1ccc(F)cc1	8	63*	13	-11	-3	2	16	.
C[C@@H]1O[C@@H](O[C@@H]2C=C3CCC4C(CC[C@]5(C)[C@@H](c6ccc(=O)oc6)CC[C@]45O)[C@@]3(C)CC2)[C@H](O)[C@H](O)[C@H]1O (stereo partly specified)	101*	83*	.	.	12	.	81*	49*
COc1ccc(-n2c(/C=C/c3ccc(O)cc3)nc3ccccc3c2=O)cc1	38	50*	18	24	.	10	24	.
O=c1[nH]c(O)c(/C=C2\C=Nc3ccc(OCc4ccccc4)cc32)c(=O)[nH]1	-11	19	1	-14	-15	2	.	.
COc1ccc(CCNC(=O)c2c(N)n(CCN3CCOCC3)c3nc4ccccc4nc23)cc1OC	21	54*	8	27	3	0	28	.
C[n+]1c(-c2ccccc2)cc(-c2ccc(O)cc2)cc1-c1ccccc1	3	16	1	43	-6	-15	.	.
CC(OC(=O)c1cn(C)c2ccccc12)C(=O)N(C)c1ccccc1 (stereo unspecified)	.	10	.	.	.	.	.	.
ClCCOCCCl	-1	4	.	.	-1	.	.	.
C[C@]12CC[C@H](O)C[C@H]1CC[C@@H]1[C@@H]2CC[C@]2(C)C(=O)CC[C@@H]12	.	-8	.	.	.	.	.	.
CCCCCSc1cc(OC)c(CCNC)cc1OC	30	53*	3	45	45	9	5	.
O=c1[nH]c(=O)n(-c2ccc(Br)cc2)c(O)c1C=NCCN1CCCCC1	-20	23	1	1	.	-7	.	.
Cc1cc(C(C#N)c2ccc(Cl)cc2)c(Cl)cc1NC(=O)c1cc(I)cc(I)c1O (stereo unspecified)	96*	54*	105*	-12	7	22	12	.
Oc1ccc(-[n+]2c(-c3ccccc3)cc(-c3ccccc3)cc2-c2ccccc2)cc1	-15	98*	3	50	123*	103*	71*	59*
O=[N+]([O-])c1ccccc1-c1cc(-c2ccccc2)cc(-c2ccccc2)[n+]1Cc1ccccc1Cl	36	88*	18	56*	134*	-12	69*	22
Cc1ccc(NP(=O)(Oc2ccccc2F)Oc2ccccc2F)cc1C	72	.	25	23	-4	14	.	.
CC(C)COC(=O)c1ccccc1C(=O)OCC(C)C	-1	19	0	-2	-8	-2	.	.
COC(=O)C1=C(c2cccc(Cl)c2)C[C@@H]2CC[C@H]1N2C(=O)NCC1CC1	-5	-33	.	.	-5	.	.	.
CCCCCCCSc1cc(OC)c(CCNC)cc1OC	41	53*	1	20	-2	-4	26	.
COc1ccc(-[n+]2c(-c3ccccc3)cc(-c3ccccc3)cc2-c2ccccc2)cc1	42	87*	-4	29	111*	108*	88*	14
CCCCCCn1c(N)c(C(=O)NCCN2CCOCC2)c2nc3ccccc3nc21	111*	58*	10	28	-3	7	32	.
O=[N+]([O-])c1ccccc1CCl	7	6	.	.	0	.	.	.
CN1C2CCC1C(C(=O)O)C(O)C2 (stereo unspecified)	.	9	.	.	.	.	.	.
O=c1[nH]c(=S)[nH]c(O)c1N=Nc1ccc(S(=O)(=O)N2CCc3ccccc32)cc1	11	58*	10	-6	23	49	23	.
C=C(C=O)CC1CC(O)[C@]2(C)OC3CC4OC5C[C@]6(C)O[C@]7(C)CCC8OC9C[C@]%10(C)OC%11C(C)=CC(=O)OC%11CC%10OC9C[C@@H](C)C8OC7CC6O[C@]5(C)CC5OC5C4OC3CC2O1 (stereo partly specified)	9	99*	26	46	101*	-11	100*	1
SMILES	CSC inhib	Mdm2 MdmX PPI	SKKanGAS inh	T cruzi inh	Beta cell apopt	Calb FLC	Mdm2 MdmX conf	FLuc counter
COc1ccc(C2=NS(=O)(=O)N(C)C(C(=O)N3CCC4(CC3)OCCO4)=C2)cc1OC	-8	15	0	8	5	-5	.	.
c1ccc2oc(N3CCNCC3)nc2c1	10	26	-2	2	1	-1	.	.
O=C(c1ccc(F)cc1)C(Cc1ccccc1)N1CCCCC1 (stereo unspecified)	9	-6	10	-3	-1	-9	.	.
COCCO[C@H]1CCC2C3CC=C4C[C@@H](O)CC[C@]4(C)C3CC[C@@]21C (stereo partly specified)	2	17	.	.	-2	.	.	.
N#CC1=C(N)Oc2c(c(=O)oc3ccccc23)C1c1ccncc1 (stereo unspecified)	5	22	.	.	-9	.	.	.
Cc1ccc(Cn2nnnc2CN2CCC(n3nnc4cc(C(F)(F)F)ccc43)CC2)cc1	-4	71*	12	34	19	5	28	.
COC(=O)C1=C(c2ccc(OC)c(OC)c2)C[C@@H]2CC[C@H]1N2C(=O)NCc1ccco1	1	-9	.	.	-10	.	.	.
O=c1c2ccccc2nc(/C=C/c2ccc(O)cc2)n1-c1ccc(O)cc1	14	27	12	4	4	-1	.	.
COc1ccccc1OP(=O)(Nc1cccnc1)Oc1ccccc1OC	.	51*	-7	-17	.	5	48*	74*
N#CC1=C(N)Oc2c(c(=O)sc3ccccc23)C1c1cccnc1 (stereo unspecified)	51	52*	0	77*	25	12	60*	56*
C[C@]12CCC3C(CC[C@H]4C[C@H](O)CC[C@]34C)C1[C@@H](O)[C@@H](O)[C@@H]2O (stereo partly specified)	-8	2	.	.	-2	.	.	.
CC(C)NC(C)C(=O)C12CC3CC(CC(C3)C1)C2 (stereo unspecified)	20	-25	-2	2	-2	-2	.	.
COc1cc2c(cc1OC)[C@@H]1C(=O)c3ccc4c(c3O[C@@H]1CO2)C[C@H](C(C)C)O4	41	58*	5	-20	133*	2	39	64*
C[CH2][Hg][S]c1ccccc1C(=O)O	104*	100*	.	.	114*	.	100*	52*
c1ccc2c(N3CCNCC3)nsc2c1	13	53*	2	-5	2	0	64*	30
